hERG protect: shields human hERG channel from block by proarrhythmic agents; activation (rescue from dofetilide block), less the hit threshold, % at 10 µM; CHO-hERG, FluxOR thallium flux, dofetilide IC70 present; 310,000 compounds, 0.51% hits;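 active = activation above the mean of controls blocked by dofetilide plus 5 SD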;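 note: thallium influx through hERG after potassium depolarization seen as dye fluorescence rise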
KCNQ1 block: human KCNQ1 channel inhibition | P51787 | CHO-K1 KCNQ1, FluxOR thallium flux fluorescence; active compounds read high | B-score at 10 µM | 310,000 compounds, 1.3% hits;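 active = compounds whose thallium flux B-score, printed positive for inhibition, exceeds three library SD while starting fluorescence stays within three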;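 note: channel opened by potassium depolarization with thallium stimulus after 20 min compound exposure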
KCNK9 inh: human KCNK9 channel inhibition; 310,000 compounds, 1.2% hits; Q9NPC2; B-score at 10 µM; HEK293 KCNK9, FluxOR thallium flux fluorescence; active compounds read low;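 active = ratio B-score over 3 SD below the library mean, with starting fluorescence within 5 SD of its mean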;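 note: negative B-score means less thallium flux so channel inhibition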
Target sequence (Q9NPC2 whole entry, looked up): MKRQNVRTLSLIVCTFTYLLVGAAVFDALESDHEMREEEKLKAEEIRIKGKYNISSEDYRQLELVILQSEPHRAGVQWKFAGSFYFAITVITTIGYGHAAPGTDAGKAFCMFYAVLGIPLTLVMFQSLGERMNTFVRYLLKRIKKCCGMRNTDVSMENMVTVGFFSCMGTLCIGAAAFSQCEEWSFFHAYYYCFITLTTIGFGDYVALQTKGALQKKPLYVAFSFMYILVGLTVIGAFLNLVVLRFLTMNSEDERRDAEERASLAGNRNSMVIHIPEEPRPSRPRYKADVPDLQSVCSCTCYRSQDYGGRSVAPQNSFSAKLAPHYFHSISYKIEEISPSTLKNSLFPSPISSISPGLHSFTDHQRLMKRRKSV
KCNQ1 pot: human KCNQ1 channel potentiation or activation; P51787; CHO-K1 KCNQ1, thallium flux FluxOR fluorescence; active compounds read high; B-score at 10 µM; 310,000 compounds, 0.35% hits;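 active = fluorescence ratio B-score, a plate-corrected score, at least three library SD, with initial intensity B-score within 5 SD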
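assay system = CHO-K1 cells stably expressing KCNQ1 | medium = assay buffer, equal DMSO in all wells | timing = 37 °C overnight plating, 90-min dark dye load, 20-min compound pretreatment | measured by = kinetic FluxOR thallium fluorescence, 10-s 1-Hz baseline, 110-s post-stimulus read | measure = fluorescence change relative to baseline, converted to B score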
KCC2 mod: modulators of human KCC2 chloride dependent transport; Q9H2X9; KCC2 cells, thallium flux FluoZin-2 fluorescence; B-score of Tl+ flux slope (higher = more flux/activation; lower = inhibition) at 10 µM; 190,000 compounds, 2.2% hits;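 active = thallium flux slope and its plate-corrected score both differing from the plate sample mean at a set confidence after two filtering rounds, in either direction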;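 note: slope of fluorescence scaled to starting intensity during 10 to 20 s after thallium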
KCNK3 block: human KCNK3 channel inhibition, primary screen. B-score at 10 µM. 340,000 compounds, 0.84% hits. O14649. CHO-KCNK3 thallium flux, FluxOR fluorescence; active compounds read low. AID 602410;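 active = B-score under library mean minus 4 SD, starting fluorescence ratio at most library mean plus 5 SD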;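 note: more negative B-score means stronger inhibition of thallium flux through KCNK3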
KCNQ1 inh valid: human KCNQ1 channel inhibition, validation assay. shares compounds with KCNQ1 block. KCNQ1 cell line, FluxOR thallium flux fluorescence. inhibition, % at 10 µM. 1,600 compounds, 93% hits. AID 588353;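 active = primary screen active, with duplicate mean exceeding buffer control mean plus 3 SD of buffer wells, cut at about 28% in these data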;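 note: 0% = buffer control ratio and 100% = XE991 inhibitor control ratio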
CHO KCNQ1 ctr: activity in parental CHO cells lacking KCNQ1; fluorescence ratio (Tl flux) at 10 µM; parental CHO-K1, FluxOR thallium flux fluorescence ratio; active compounds read low; zero means no signal rise above baseline; 1,600 compounds, 21% hits; shares compounds with KCNQ1 block; AID 588366;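 active = mean of duplicate thallium-flux fluorescence ratios in parental host cells more than 5 SD below the buffer control mean, cut at about 0.38 in these data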;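 note: ratio is peak minus minimum fluorescence divided by baseline fluorescence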
KCNQ1 APC inh: human KCNQ1 inhibition validated by electrophysiology; shares compounds with KCNQ1 block; KCNQ1-CHO cells, automated patch clamp current; calls only at 10 µM; 490 compounds, 20% hits; AID 624120;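 active = KCNQ1 current drop exceeding 3 SD of negative control wells, seen in both duplicate runs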;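 note: steady state current during a 2 s step from -80 to +40 mV; negative values mean current inhibition and positive values mean potentiation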
KCNQ2 spec: rat KCNQ2 inhibition in KCNQ1 inhibitor specificity screen. KCNQ2 cells, FluxOR thallium flux fluorescence. 1,600 compounds, 71% hits. inhibition, % at 10 µM. shares compounds with KCNQ1 block;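 active = mean percent inhibition of the KCNQ2 thallium signal more than 5 SD above the buffer-only control wells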;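 note: KCNQ2 expressed in CHO cells; 0% = buffer control wells and 100% = XE-991 inhibitor control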
KCNQ1-KCNE1 inh: KCNQ1 inhibitor that also blocks human KCNQ1/KCNE1 channel. inhibition, % at 10 µM. shares compounds with KCNQ1 block. 1,600 compounds, 77% hits. KCNQ1/KCNE1 cells, FluxOR thallium flux fluorescence. AID 652147;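 active = mean percent inhibition of duplicate wells above the buffer-only control mean plus 3 SD of those controls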;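 note: 0% = buffer only wells and 100% = XE-991 inhibitor control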
* hit, by the source's call; i = inactive; . = no result given; + = active, no number. Rows were chosen to be rich in hits. Some 4.1% of all compounds tested hit in one or more screens of this group.

SMILES	hERG protect	KCNQ1 block	KCNK9 inh	KCNQ1 pot	KCC2 mod	KCNK3 block	KCNQ1 inh valid	CHO KCNQ1 ctr	KCNQ2 spec	KCNQ1-KCNE1 inh	others
CCOC(=O)Cc1c(Sc2ccccc2)c2ccccc2n1C	-3	7*	-8*	i	1.4	i	94*	0.47	88%*	114%*	KCNQ1 APC inh=i
Cc1ccc(Cl)c2c(N=Nc3ccccc3)c(O)[nH]c12	-5	6*	i	i	.	i	148*	0.29*	i	i
CN1/C(=C\C=C(C#N)C#N)C(C)(C)c2ccccc21	-10	26*	i	i	i	i	+	0.015*	i	i
COc1ccccc1NC(=O)CSc1nc2ccccc2nc1N1CC(C)OC(C)C1 (stereo not drawn)	-12	8*	i	i	.	i	86*	0.45	106%*	118%*
CCNCC(=O)Nc1c(C)cccc1C	.	.	.	.	.	i	.	.	.	.
CCCCNC(=S)Nc1ccc(C(F)(F)F)cc1	-8	8*	i	i	-1	i	32*	0.57	i	i
Cc1cccc(N2C(=O)c3cccc4c(N)ccc(c34)C2=O)c1	-51	23*	i	i	.	i	+	0.0085*	i	i
O=S(=O)(c1ccc2[nH]c3c(c2c1)CCCC3)N1CCCCC1	-3	9*	i	i	.	i	88*	0.45	75%*	110%*	KCNQ1 APC inh=+
Nc1nc(SCCO)[nH]c(=O)c1NC(=O)c1ccc(Br)o1	-8	i	i	i	.	i	.	.	.	.
CN1/C(=C\C(=O)Nc2ccc(Cl)cc2)C(C)(C)c2ccccc21	-24	10*	-7.2*	i	-0.53	i	99*	0.49	116%*	48%*	KCNQ1 APC inh=i
COc1ccc(S(=O)(=O)N(CCCN2CCCC2=O)Cc2cc3c(C)cc(C)cc3[nH]c2=O)cc1	.	.	.	.	0.035	i	.	.	.	.
COc1ccc(-c2cc(C)no2)cc1S(=O)(=O)N1CCOc2ccc(Cl)cc21	-5	i	i	i	.	i	.	.	.	.
COc1ccccc1C(=O)NCC(=O)n1nc(C)cc1C	-12	i	i	i	.	i	.	.	.	.
CC(C)(C)c1csc(NC(=O)Cc2ccc(S(=O)(=O)N3CCOCC3)s2)n1	-7	9*	i	i	.	i	72*	0.47	i	96%*
O=C(O)c1ccc(Oc2cccc([N+](=O)[O-])c2)cc1C(=O)O	-8	i	i	i	0.27	i	.	.	.	.
O=C(Nc1ccccn1)C1(c2cccs2)CCOCC1	-3	i	i	i	1.9	i	.	.	.	.
COc1ccc(-c2csc(NC(=O)C3CC(=O)N(Cc4ccccc4)C3)n2)cc1OC (stereo not drawn)	-12	6*	i	i	.	i	123*	0.38	93%*	163%*	KCNQ1 APC inh=i
COc1ccc(N=c2cc(-c3ccc(OC)cc3)oc3ccccc23)cc1	-11	12*	i	i	0.11	i	147*	0.36*	i	+
Cc1ccc(C)c(OCC(=O)Nc2ccccc2C(=O)N2CCN(C)CC2)c1	-13	i	i	i	.	i	.	.	.	.
CC(NCC(=O)Nc1cc(S(=O)(=O)N2CCOCC2)ccc1Cl)c1ccc(Cl)cc1Cl (stereo not drawn)	-13	7*	i	i	.	i	70*	0.43	60%*	92%*
COCCNC(=O)CN1CCC(NC(=O)c2ccco2)CC1	-1	i	i	i	-0.16	i	.	.	.	.
COc1ccc(-c2nc(NC(=O)c3cc(C(C)(C)C)nn3C)sc2C)cc1	-13	16*	i	i	-0.35	i	128*	0.41	89%*	126%*	KCNQ1 APC inh=i
CC(C)c1ccccc1OCC(=O)Nc1nnc(C2CC2)s1	.	.	.	.	.	i	.	.	.	.
O=C(Nc1cccc(Cl)c1)OCCN1CCN(Cc2ccccc2)CCC1=O	-17	11*	i	i	-1.6	i	70*	0.49	99%*	46%*
Cc1cccc(C)c1NC(=S)NCCSc1ccc(Cl)cc1	-15	6*	i	i	-0.59	i	90*	0.43	110%*	96%*	KCNQ1 APC inh=i
SMILES	hERG protect	KCNQ1 block	KCNK9 inh	KCNQ1 pot	KCC2 mod	KCNK3 block	KCNQ1 inh valid	CHO KCNQ1 ctr	KCNQ2 spec	KCNQ1-KCNE1 inh	others
CCOc1ccc(N=C2NC(=O)S/C2=C\c2ccc(N(C)C)cc2)cc1	-15	10*	i	i	.	i	181*	0.42	i	i
O=C1CCN(Cc2ccccc2)CCN1CCOc1ccccc1	-4	6*	i	i	.	i	0	0.51	i	i
O=C(CSc1nnnn1-c1cccc2ccccc12)Nc1ccc(C(=O)O)cc1	-10	i	i	i	.	i	.	.	.	.
Cc1ccc(S(=O)(=O)c2c(N)n(CCC(C)C)c3nc4ccccc4nc23)cc1	-12	15*	i	i	-0.7	i	75*	0.42	i	97%*
C=CCn1c(=O)[nH]c2nc3cc(N=CN(C)C)c(C)cc3nc2c1=O	-20	8*	i	i	i	i	102*	0.28*	i	152%*
C=CCn1c(SCC(=O)NCC(c2ccccc2)N(C)C)nnc1C1CCCCC1 (stereo not drawn)	.	.	.	.	.	i	.	.	.	.
CCN(CC)c1ccc(NC(=O)CN(C)Cc2cccs2)cc1	-6	i	i	i	.	i	.	.	.	.
O=c1c2c(nc3n1CCCCC3)-c1ccccc1CC21CCCCC1	-6	7*	i	i	0.91	i	104*	0.48	106%*	88%*	KCNQ1 APC inh=i
